Only some compounds are listed: those with a hit (about 3.7% of all), similar ones and a draw of the others.
TAAR1 antag = antagonists of human TAAR1 | Q96RJ0 | CHO RD-HGA16 TAAR1, Fluo-8 calcium fluorescence, antagonist | inhibition, % at 3 µM | 360,000 compounds, 1.5% hits;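 active means inhibition above a per-plate cutoff, the mean inhibition of test compounds on that plate plus 3 SD, cut at about 49% in these data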;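 further: 0% = DMSO plus EC80 beta-PEA response and 100% = DMSO alone without agonist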
Target sequence (Q96RJ0 whole entry, looked up): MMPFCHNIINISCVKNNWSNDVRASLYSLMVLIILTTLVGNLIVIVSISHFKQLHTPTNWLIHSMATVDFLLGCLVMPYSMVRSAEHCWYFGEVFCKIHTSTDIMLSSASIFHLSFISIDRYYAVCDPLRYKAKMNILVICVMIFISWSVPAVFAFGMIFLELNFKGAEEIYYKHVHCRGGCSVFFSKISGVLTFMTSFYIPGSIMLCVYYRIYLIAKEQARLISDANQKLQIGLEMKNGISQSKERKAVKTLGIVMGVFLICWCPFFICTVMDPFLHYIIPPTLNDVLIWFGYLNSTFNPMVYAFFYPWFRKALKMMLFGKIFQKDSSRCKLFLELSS
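test system = CHO RD-HGA16 cells bearing hTAAR1 | replication = singlicate | controls = DMSO-only wells and EC80 β-PEA-stimulated wells | reagent = EC80 β-phenethylamine stimulus | read-out basis = percent inhibition of PEA-evoked calcium signal, max/basal emission ratio | schedule = seeding 17-24 h prior, 75-min 37 °C, 30-min RT dye loading | signal = kinetic Fluo-8 calcium fluorescence measurement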
NS3 helicase inh = inhibitors of Hepatitis C virus NS3 helicase | NS3 helicase DNA unwinding, Cy5 molecular beacon fluorescence | inhibition, % at 10.9 µM | 290,000 compounds, 0.56% hits;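 active means inhibition above the mean of all tested compounds plus 3 SD, set per campaign, cut at about 35% in these data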;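 further: 0% = DMSO wells and 100% = thioflavine S control wells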
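System: Hepatitis C virus NS3 helicase domain fragment enzyme | Reagent: Annealed dual-labelled DNA beacon duplex, ATP-started | Compound dosing: 10.9 µM single point, 0.8% DMSO | Incubation: 1 h reaction at 25 °C, ATP-initiated | Technique: Cy5 fluorescence | Evaluation: Percent inhibition from t60/t0 fluorescence ratio | Benchmarks: Low DMSO, high thioflavine S at 110 µM | Replication: Singlicate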
core dimer inh = blocks dimerization of HCV core protein | TR-FRET GST/Flag-core106 dimerization, 1536-well | inhibition, % at 5 µM | 300,000 compounds, 0.33% hits;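 active means inhibition above the mean of all tested compounds plus 3 SD, set per screening campaign, cut at about 45% in these data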
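System: GST/Flag-tagged HCV core106 proteins. Incubation: compound-protein-antibody incubation 4 h at 22.5 °C. Technique: HTRF with 340 nm excitation, 617/671 nm emission. Medium: KF-containing HEPES buffer, pH 7.45, DTT, CHAPS, BSA. Read-out: inhibition (%) from 671 over 617 nm ratio. Also added: Eu(K)-anti-GST 90 ng/mL plus XL665-anti-Flag 1 µg/mL.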
rCAG binder = r(CAG) repeat RNA binding; TO-PRO-1 dye displacement fluorescence; inhibition, % at 3 µM; 370,000 compounds, 1.3% hits; AID 651821;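 active means inhibition above the plate cutoff, the mean of all test compounds on that plate plus 3 SD, cut at about 35% in these data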;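 further: 0% = DMSO alone and 100% = 100 µM mitoxantrone as full dye displacement; higher means more dye released from RNA so lower well fluorescence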
TAAR1 agonist = human TAAR1 agonism; 360,000 compounds, 0.99% hits; activation, % at 3 µM; Q96RJ0; CHO RD-HGA16 TAAR1, Fluo-8 calcium fluorescence; vehicle wells 0%, saturating PEA agonist 100%; AID 624467;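 active means activation above the mean activation of all test compounds in the run plus 3 SD, cut at about 38% in these data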
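System: CHO RD-HGA16 cells carrying human TAAR1 plus Gα16; Incubation: 17-24 h seeding, 75 min 37 °C dye, 30 min RT; Measured by: Fluo-8 fluorescence, 5 s baseline then 140 s kinetic read; Control set: DMSO and PEA EC100; Replication: single well for each compound.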
rCAG binder conf = r(CAG) RNA repeat binding, confirmation; 4,300 compounds, 70% hits; inhibition, % at 3 µM; TO-PRO-1 dye displacement fluorescence; shares compounds with rCAG binder; AID 652065;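 active means inhibition above a per-plate cutoff, the mean inhibition of sample wells plus 3 SD, cut at about 35% in these data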;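 further: loss of TO-PRO-1 fluorescence as compound displaces dye from 1x1 AA loop RNA; 0% = DMSO only wells and 100% = 100 µM mitoxantrone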
dCAG dye counter = DNA CAG dye complex inhibition counter-screen; shares compounds with rCAG binder; AID 652068; inhibition, % at 3 µM; d(CAG) DNA oligo TO-PRO-1 dye displacement, fluorescence; 4,300 compounds, 94% hits;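 active means inhibition above its plate's cutoff, the mean test-well inhibition plus 3 SD, cut at about 4.8% in these data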;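 further: 0% = DNA dye mix with DMSO and 100% = 100 µM mitoxantrone; hits displace the dye from DNA and so lower well fluorescence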
dCAG dye DR = DNA CAG dye complex inhibition, dose response counter-screen; shares compounds with rCAG binder; DNA CAG/GTC duplex TO-PRO-1 dye displacement fluorescence; IC50, µM; 250 compounds, 20% hits; AID 686960; in the data active means IC50 below about 10 µM
* hit, by the source's call; . = no result shown.

SMILES | TAAR1 antag | NS3 helicase inh | core dimer inh | rCAG binder | TAAR1 agonist | rCAG binder conf | dCAG dye counter | others
CC(=O)N(c1ccc2oc(=O)sc2c1)S(=O)(=O)c1cccs1 | 4 | 13 | -3 | 30 | 4 | . | .
O=S(=O)(Nc1cccc(S(=O)(=O)N2CCCCC2)c1)c1ccc(Cl)s1 | 0 | . | . | 46* | 2 | 35* | 12*
CCOc1cc(C(=O)Nc2ccc(S(=O)(=O)Nc3nnc(CC)s3)cc2)cc(OCC)c1OCC | -19 | -21 | 15 | 63* | -1 | 67* | 28*
Cc1ccc(S(=O)(=O)Nc2cccc(S(=O)(=O)N3CCCC3)c2)cc1C | -25 | . | . | 10 | 2 | . | .
COc1cc([N+](=O)[O-])cc(/C=C2/SC(=S)N(Cc3ccccc3)C2=O)c1O | 47 | 24 | -5 | 79* | 25 | 95* | 85*
CCN(C(=O)COC(=O)c1ccc(Sc2ncn[nH]2)c([N+](=O)[O-])c1)c1ccccc1C | . | . | . | 13 | . | . | .
COc1ccc(C(=O)CSc2nnc(-c3ccccn3)n2-c2ccccc2)cc1 | . | . | . | 3 | . | . | .
O=C(O)[C@H](Cc1ccccc1)N1C(=O)c2c(Cl)c(Cl)c(Cl)c(Cl)c2C1=O | -14 | -16 | 5 | 50* | 7 | 63* | 28*
CCOc1cccc(/C=C2\NC(=S)N(c3ccccc3)C2=O)c1O | 5 | -7 | -18 | 38* | 10 | 21 | 6.2*
O=C(Nc1ccc(S(=O)(=O)Nc2nccs2)cc1)c1cc(-c2ccccc2Cl)nc2ccccc12 | -3 | -2 | 31 | 76* | 1 | 77* | 41*
O=C(Cc1cn(Cc2ccccc2)c2ccccc12)Nc1ccc(Nc2cccnc2)cc1 | 19 | . | . | 8 | 0 | . | .
O=C(O)c1oc2ccccc2c1CSc1ccc(Cl)cc1 | 1 | -14 | 13 | 40* | -2 | 23 | 4
CCc1nnc(NS(=O)(=O)c2ccc(NC(=O)c3cccc(Br)c3)cc2)s1 | -39 | -1 | 2 | 73* | -1 | 53* | 19*
CC(C)(C)NC(=O)C(c1ccccc1F)n1c(=O)c(-c2ccco2)nc2ccccc21 (stereo not drawn) | -15 | . | . | 41* | 0 | 11 | 7.8*
Cc1ccc(NC(=O)c2ccccc2NS(=O)(=O)c2ccc(F)cc2)cc1S(=O)(=O)N1CCCCC1 | 27 | 11 | 15 | 67* | 8 | 83* | 52*
CC(C)(C)NC(=O)C(c1ccc(C(F)(F)F)cc1)n1c(=O)c(-c2ccco2)nc2ccccc21 (stereo not drawn) | -35 | . | . | 27 | -1 | . | .
CCOc1cc(/C=C2\NC(=S)N(c3c(C)n(C)n(-c4ccccc4)c3=O)C2=O)ccc1O | -18 | 4 | -23 | -7 | 6 | . | .
NS(=O)(=O)c1cccc(NC(=O)c2ccccc2NS(=O)(=O)c2ccc(F)cc2)c1 | -6 | 9 | -12 | 38* | -4 | 38* | 12*
Cc1nn(-c2ccccc2)c(C)c1/C=N\NC(=O)CSc1nc2ccccc2n1Cc1ccc(Cl)cc1 | . | . | . | 9 | . | . | .
CCOc1cc(C(=O)Nc2ccc(S(=O)(=O)Nc3cc(C)on3)cc2)cc(OCC)c1OCC | -16 | 21 | 13 | 41* | 3 | 34 | 8.4*
C[C@H](O)[C@@H]1CN2CCc3c([nH]c4c(-c5ccc6c(c5)OCO6)cccc34)[C@@H]2C[C@@H]1N(C)C(=O)NC1CCCCC1 | . | . | . | 4 | . | . | .
Cc1ccc(/C=C2/SC(=S)N(CCCC(=O)Nc3cc([N+](=O)[O-])ccc3O)C2=O)cc1 | -36 | -7 | 1 | 1 | 2 | . | .
CCOC(=O)c1c(NC(=O)C2C3C=CC(C3)C2C(=O)O)sc2c1CCCC2 (stereo not drawn) | 6 | 30 | 8 | 37* | 2 | 50* | 11* | dCAG dye DR=>30
COC(=O)[C@]12C[C@H](CC(=O)N3CCC(c4ccccc4)CC3)C(=O)N(Cc3ccccc3)C1=C[C@H](C(C)C)O[C@@H]2C1CC1 | -31 | . | . | 9 | 0 | . | .
O=C(NC(=S)Nc1ccc(S(=O)(=O)Nc2nccs2)cc1)c1ccc(F)cc1 | -3 | 2 | -2 | 53* | 6 | 38* | 14*
SMILES | TAAR1 antag | NS3 helicase inh | core dimer inh | rCAG binder | TAAR1 agonist | rCAG binder conf | dCAG dye counter | others
O=C(CCN1C(=O)S/C(=C/c2ccccc2)C1=O)Nc1ccc(C(=O)O)c(O)c1 | -13 | 23 | 8 | 63* | 0 | 41* | 15*
CCOC(=O)c1c(NC(=O)c2cccc([N+](=O)[O-])c2C(=O)O)sc2c1CCCC2 | -27 | 20 | 12 | 31 | 5 | . | .
CC(C)C[C@@H]1COc2cc(Br)ccc2S(=O)(=O)N1Cc1cn(CC2CCCCC2)nn1 | . | . | . | 0 | . | . | .
CC(C)OC(=O)c1c(NC(=O)C2CC=CCC2C(=O)O)sc2c1CCCCC2 (stereo not drawn) | -35 | -8 | 14 | 56* | -1 | 68* | 22*
Cc1ccc(S(=O)(=O)NC(=O)COc2cc(C)ccc2C(C)C)cc1 | -17 | 5 | 3 | 36* | -2 | 18 | 3
COC(=O)[C@]12C[C@H](CC(=O)NCC34CC5CC(CC(C5)C3)C4)C(=O)N(Cc3ccccc3)C1=C[C@H](C(C)(C)C)O[C@@H]2C | -38 | . | . | 8 | 0 | . | .
Cc1c(CCC(=O)N2CCC[C@H]2C(=O)O)c(=O)oc2c(C)c3oc4c(c3cc12)CCCC4 | -16 | -2 | 7 | 38* | -2 | 58* | 19* | dCAG dye DR=>30
Cc1cccc(CCNC(=O)Cn2nc(-c3ccccc3)ccc2=O)c1 | . | . | . | 2 | . | . | .
Cc1ccc2[nH]c(C(=O)N/N=C/c3ccccc3C(=O)O)c(-c3ccccc3)c2c1 | 3 | 8 | 1 | 55* | 6 | 36* | 9.0*
O=S(=O)(Nc1nccs1)c1ccc(Nc2nnc(-c3ccccc3)c3ccccc23)cc1 | -10 | 29 | 19 | 54* | -1 | 65* | 27*
N#Cc1c(NC(=O)C2C3C=CC(C3)C2C(=O)O)sc2c1CCCCC2 (stereo not drawn) | -1 | 0 | 3 | 5 | 1 | . | .
CCOc1cc(Br)cc(C(c2c(C(=O)O)[nH]c3ccccc23)c2c(C(=O)O)[nH]c3ccccc23)c1O | 5 | 22 | 38 | 95* | 9 | 84* | 59*
CCC(Oc1ccc(C)cc1)C(=O)Nc1ccc(S(=O)(=O)Nc2cc(C)on2)cc1 (stereo not drawn) | -21 | -1 | 10 | 36* | 3 | 21 | 2
CCOc1cc(C(=O)Nc2ccc(S(=O)(=O)NC3=NCCCCC3)cc2)cc(OCC)c1OCC | -5 | -2 | 7 | -9 | -1 | . | .
CCOC(OCC)P(=O)(CNC(c1ccccc1)(c1ccccc1)c1ccccc1)OCC (stereo not drawn) | . | . | . | 0 | . | . | .
